# Results as given in BindingDB's records for doi:10.1016/j.bmcl.2011.06.023 (Merck Research Laboratories, 2011).
# Where “and” joins values, the source holds several entries; their conditions need not be identical. Equal entries are not always repeated.
# Legend:
# [1] = biological target: Smoothened (Mus musculus) (UniProt P56726); test: Antagonist activity at smoothened expressed in mouse Shh Light2 cells assessed as inhibition of purmorphamine- induced Gli-dependent luciferase gene expression
# Chain of Smoothened (Mus musculus) (P56726 whole entry, looked up): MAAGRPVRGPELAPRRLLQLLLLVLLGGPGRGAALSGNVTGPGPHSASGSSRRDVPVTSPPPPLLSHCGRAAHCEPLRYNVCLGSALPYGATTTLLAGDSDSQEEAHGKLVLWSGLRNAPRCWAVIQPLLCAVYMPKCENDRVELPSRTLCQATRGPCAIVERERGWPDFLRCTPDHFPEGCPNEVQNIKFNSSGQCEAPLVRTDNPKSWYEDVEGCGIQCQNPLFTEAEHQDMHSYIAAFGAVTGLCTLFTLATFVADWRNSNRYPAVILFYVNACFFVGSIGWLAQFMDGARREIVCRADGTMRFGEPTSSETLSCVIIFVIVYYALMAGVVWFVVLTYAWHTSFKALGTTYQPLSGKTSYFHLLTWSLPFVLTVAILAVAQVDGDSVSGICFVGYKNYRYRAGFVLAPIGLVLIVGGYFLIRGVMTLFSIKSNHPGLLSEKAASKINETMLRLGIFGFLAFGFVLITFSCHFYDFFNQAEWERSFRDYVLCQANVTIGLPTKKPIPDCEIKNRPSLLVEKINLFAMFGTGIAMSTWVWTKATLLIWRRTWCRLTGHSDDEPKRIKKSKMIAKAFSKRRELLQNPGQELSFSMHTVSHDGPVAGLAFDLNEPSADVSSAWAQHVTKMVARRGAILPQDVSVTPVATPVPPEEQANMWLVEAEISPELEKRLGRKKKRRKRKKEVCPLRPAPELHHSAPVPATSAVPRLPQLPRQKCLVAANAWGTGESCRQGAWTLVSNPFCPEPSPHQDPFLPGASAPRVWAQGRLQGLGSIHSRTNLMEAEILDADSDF
# [2] = biological target: Smoothened homolog (Homo sapiens, UniProt Q99835); test: Displacement of BODIPY-cyclopamine from human Smo expressed in HEK293 cells in presence of 2% fetal calf serum
# Chain of Smoothened homolog (Q99835 whole entry): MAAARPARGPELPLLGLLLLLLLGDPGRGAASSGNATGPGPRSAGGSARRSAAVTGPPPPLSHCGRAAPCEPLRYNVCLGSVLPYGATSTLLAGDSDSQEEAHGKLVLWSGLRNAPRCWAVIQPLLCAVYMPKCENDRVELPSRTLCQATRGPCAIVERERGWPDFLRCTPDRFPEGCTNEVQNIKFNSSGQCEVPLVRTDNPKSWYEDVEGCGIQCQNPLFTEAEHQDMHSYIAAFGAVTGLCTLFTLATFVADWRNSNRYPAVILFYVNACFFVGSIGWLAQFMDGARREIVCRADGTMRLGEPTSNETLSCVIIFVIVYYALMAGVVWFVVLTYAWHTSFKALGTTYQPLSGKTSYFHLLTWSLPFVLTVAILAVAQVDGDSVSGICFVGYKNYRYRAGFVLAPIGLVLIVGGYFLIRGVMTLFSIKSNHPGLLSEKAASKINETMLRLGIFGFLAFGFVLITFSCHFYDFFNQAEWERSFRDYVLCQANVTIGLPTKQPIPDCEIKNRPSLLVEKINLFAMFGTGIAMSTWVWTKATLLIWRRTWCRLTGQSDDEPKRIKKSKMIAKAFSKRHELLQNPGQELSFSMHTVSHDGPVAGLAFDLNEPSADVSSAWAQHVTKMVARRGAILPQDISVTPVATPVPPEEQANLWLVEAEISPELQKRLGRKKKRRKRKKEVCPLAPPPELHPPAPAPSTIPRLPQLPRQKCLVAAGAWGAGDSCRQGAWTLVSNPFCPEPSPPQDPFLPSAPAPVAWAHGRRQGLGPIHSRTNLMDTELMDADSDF
# Outline: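 Competition binding: displacement of fluorescently labeled bodipy-cyclopamine from recombinant human Smo expressed in HEK-293 cells. Run in 2% fetal calf serum and, separately, in 20% normal human serum. IC50 values are means of at least five experiments.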
Structure (SMILES),IC50 [1],IC50 [2]
O=C(Nc1ccnn1-c1cccc(Cl)c1)N1CCn2c(c(O)n([C@H]3C[C@@H]3c3ccccc3)c2=O)C1,8 nM,
O=C(Nc1cccc(Cl)c1Cl)N1CCn2c(c(O)n([C@H]3C[C@@H]3c3ccccc3)c2=O)C1,270 nM and 430 nM,
O=C(Nc1cccnc1-c1ccccc1)N1CCn2c(c(O)n([C@H]3C[C@@H]3c3ccccc3)c2=O)C1,28 nM,
O=C(Nc1ccccc1-c1ccccc1)N1CCn2c(c(O)n([C@H]3C[C@@H]3c3ccccc3)c2=O)C1,100 nM and 42 nM and 140 nM,48 nM and 21 nM
C[C@]12CN(C(=O)Nc3ccccc3-c3ccccc3)CCN1C(=O)N([C@H]1C[C@@H]1c1ccccc1)C2=O,1400 nM,
C[C@@]12CN(C(=O)Nc3ccnn3-c3ccccc3)CCN1C(=O)N([C@H]1C[C@@H]1c1ccccc1)C2=O,17 nM,
O=C(Nc1cccc(Cl)c1Cl)N1CCn2c(c(O)n([C@@H]3C[C@H]3c3ccccc3)c2=O)C1,880 nM and 1400 nM,
C[C@@]12CN(C(=O)Nc3ccccc3-c3ccccc3)CCN1C(=O)N([C@H]1C[C@@H]1c1ccccc1)C2=O,23 nM,
CS(=O)(=O)c1cc(Cl)c(NC(=O)N2CCn3c(c(O)n([C@H]4C[C@@H]4c4ccccc4)c3=O)C2)c(Cl)c1,41 nM,
O=C(Nc1cccnc1-c1ccsc1)N1CCn2c(c(O)n([C@H]3C[C@@H]3c3ccccc3)c2=O)C1,89 nM,
O=C(Nc1ccnn1-c1cccc(F)c1)N1CCn2c(c(O)n([C@H]3C[C@@H]3c3ccccc3)c2=O)C1,6 nM,
